Consider 22 molecules from ChEMBL document CHEMBL1127821 (J Med Chem, 1994).

Assay [1] has as its target Sodium-dependent serotonin transporter (Rattus norvegicus, UniProt P31652). Briefly: Inhibition of [3H]paroxetine binding to serotonin transport sites in rat frontal cortex membranes. It counts as cell membranes, Membrane. The method, boiled down:
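Frontal cortex from male Sprague-Dawley rats, homogenized in 50 mM Tris-HCl/120 mM NaCl/5 mM KCl pH 7.4 and washed twice at 48000g. […] Filtered on GF/B presoaked in 0.05% polyethyleneimine. Nonspecific binding with 10 μM fluoxetine.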

Assay [2] deals with T1, Sodium-dependent dopamine transporter (Rattus norvegicus, UniProt P23977). The assay is described as follows: Inhibition of [125I]RTI-55 binding to dopamine transport sites in rat striatal membranes. Format: cell membranes, Membrane.
T1 sequence (P23977 whole entry): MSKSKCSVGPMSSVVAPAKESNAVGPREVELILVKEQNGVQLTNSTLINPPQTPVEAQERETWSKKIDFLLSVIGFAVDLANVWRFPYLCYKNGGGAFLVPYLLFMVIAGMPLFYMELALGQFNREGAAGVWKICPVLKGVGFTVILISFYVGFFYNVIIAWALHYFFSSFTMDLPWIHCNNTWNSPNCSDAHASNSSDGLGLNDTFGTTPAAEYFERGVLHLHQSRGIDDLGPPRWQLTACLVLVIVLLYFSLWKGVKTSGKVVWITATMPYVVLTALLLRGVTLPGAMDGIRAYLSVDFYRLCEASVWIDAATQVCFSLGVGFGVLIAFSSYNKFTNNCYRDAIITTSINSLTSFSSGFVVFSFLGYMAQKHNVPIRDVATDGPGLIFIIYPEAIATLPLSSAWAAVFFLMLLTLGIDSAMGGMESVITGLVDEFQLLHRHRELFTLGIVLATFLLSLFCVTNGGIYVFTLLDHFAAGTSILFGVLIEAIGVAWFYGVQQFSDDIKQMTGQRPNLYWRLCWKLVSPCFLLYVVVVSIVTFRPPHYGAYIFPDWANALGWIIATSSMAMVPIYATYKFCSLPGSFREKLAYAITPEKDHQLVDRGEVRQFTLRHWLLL
Assay [3] addresses T1, Sodium-dependent dopamine transporter. Briefly: The potency of the [125I]RTI-55 for Dopamine transporter site.

The Ki is a dissociation constant, usually derived from enzyme kinetics or from competition with a known ligand. Low readings indicate a stronger hold on the target, high ones a looser hold on the target. For orientation: IC50 means the midpoint of a concentration-inhibition curve. The term Kd denotes a measure of binding affinity in units of concentration. A lower Kd goes with tighter binding.

Each structure is given as a SMILES string. Some results are limits rather than exact numbers.

Sodium-dependent serotonin transporter, sequence (P31652 whole entry): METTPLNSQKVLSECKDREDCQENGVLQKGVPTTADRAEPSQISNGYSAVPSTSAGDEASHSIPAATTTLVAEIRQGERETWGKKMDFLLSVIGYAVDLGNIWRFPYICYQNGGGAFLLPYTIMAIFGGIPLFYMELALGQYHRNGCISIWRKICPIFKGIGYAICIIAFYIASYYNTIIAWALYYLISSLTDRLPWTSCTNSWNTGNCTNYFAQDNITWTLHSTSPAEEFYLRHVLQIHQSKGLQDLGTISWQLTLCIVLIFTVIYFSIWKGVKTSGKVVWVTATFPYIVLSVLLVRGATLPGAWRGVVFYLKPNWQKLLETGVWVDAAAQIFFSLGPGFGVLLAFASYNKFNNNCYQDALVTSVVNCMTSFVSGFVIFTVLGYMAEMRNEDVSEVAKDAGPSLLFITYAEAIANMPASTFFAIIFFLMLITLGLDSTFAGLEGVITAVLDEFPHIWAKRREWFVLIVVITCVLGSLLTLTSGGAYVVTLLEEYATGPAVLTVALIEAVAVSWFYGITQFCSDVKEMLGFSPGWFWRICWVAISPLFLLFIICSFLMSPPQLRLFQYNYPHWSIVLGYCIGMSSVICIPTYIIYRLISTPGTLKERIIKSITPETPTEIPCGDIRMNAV

As to `CCC(=O)C1C(c2ccc(C(C)(C)C)cc2)CC2CCC1N2C` (stereo unspecified), the affinity in assay [1], expressed as Ki, was 1770 nM. Moreover, the half-maximal inhibitory concentration (IC50) in assay [2] came to 2120 nM.

The molecule `CCC(=O)C1C(c2ccc(-c3ccccc3)cc2)CC2CCC1N2C` (stereo unspecified) gave a Ki in assay [1] of 4.31 nM. The molecule also had a 50% inhibitory concentration (IC50) in assay [2] of 2.29 nM.

In assay [1], `CC(=O)C1C(c2ccc(F)cc2)CC2CCC1N2C` (stereo unspecified) returned an inhibition constant (Ki) of 857 nM. Also, the 50% inhibitory concentration (IC50) in assay [2] came out at 70.8 nM.

On to `CC(=O)C1C(c2ccc3ccccc3c2)CC2CCC1N2C` (stereo unspecified), for which, in assay [1], the Ki was 1.06 nM. Further, the IC50 in assay [2] was 0.28 nM.

In turn, `CC(=O)C1C(c2ccc(C)cc2)CC2CCC1N2C` (stereo unspecified) had an inhibitory constant (Ki) in assay [1] of 122 nM. Also, in assay [2], the IC50 came to 9.8 nM.

In assay [1], `CCC(=O)C1C(c2ccc(F)cc2)CC2CCC1N2C` (stereo unspecified) displayed a Ki of 630 nM. This molecule also had an IC50 in assay [2] of 15.3 nM.

As to `CC(=O)C1C(c2cccc3ccccc23)CC2CCC1N2C` (stereo unspecified), the inhibition constant (Ki) in assay [1] stood at 25.6 nM.

In assay [3], `CCOC(=O)C1C(c2ccc(I)cc2)CC2CCC1N2C` (stereo unspecified) showed an equilibrium dissociation constant (Kd) of 1 nM.

As for `CCC(=O)C1C(c2ccccc2)CC2CCC1N2C` (stereo unspecified), the inhibitory constant (Ki) in assay [1] is 1010 nM.

Regarding `CCc1ccc(C2CC3CCC(C2C(C)=O)N3C)cc1` (stereo unspecified), in assay [1], the Ki stood at 78.2 nM. This molecule also came in with an IC50 in assay [2] of 152 nM.

For the molecule `CCC(=O)C1C(c2ccccc2C)CC2CCC1N2C` (stereo unspecified), the Ki in assay [1] is greater than 10000 nM. Further, the 50% inhibitory concentration (IC50) in assay [2] turned out to be 1290 nM.

Take `CCC(=O)C1C(c2ccc(C(C)C)cc2)CC2CCC1N2C` (stereo unspecified): the inhibitory constant (Ki) in assay [1] was determined as 35.8 nM. This molecule also gave a concentration for half-maximal inhibition (IC50) in assay [2] of 436 nM.

In assay [1], `CCC(=O)C1C(c2cccc3ccccc23)CC2CCC1N2C` (stereo unspecified) gave an inhibition constant (Ki) of 20.9 nM. In assay [2], this molecule returned a 50% inhibitory concentration (IC50) of 5.34 nM.

In turn, `CCC(=O)C1C(C2CCCCC2)CC2CCC1N2C` (stereo unspecified) came in with an inhibitory constant (Ki) in assay [1] greater than 10000 nM. In assay [2], this molecule displayed an IC50 of 4610 nM.

As for `CCC(=O)C1C(CC)CC2CCC1N2C` (stereo unspecified), in assay [1], the Ki was greater than 10000 nM. This molecule also showed an IC50 in assay [2] greater than 50000 nM.

As for `CC(=O)C1C(c2ccccc2)CC2CCC1N2C` (stereo unspecified), the affinity in assay [1] corresponds to a Ki of 1360 nM. Moreover, the 50% inhibitory concentration (IC50) in assay [2] stood at 114 nM.

In assay [1], `CCC(=O)C1C(c2ccc(C)cc2)CC2CCC1N2C` (single isomer, unassigned; (+)) yielded a Ki of 74 nM. In assay [2], the IC50 is 4.21 nM.

With `CCC(=O)C1C(c2ccc(C)cc2)CC2CCC1N2C` (single isomer, unassigned; (-)), in assay [1], the Ki is greater than 10000 nM. The IC50 in assay [2] came to 1340 nM.

Consider `CCC(=O)C1C(c2ccc3ccccc3c2)CC2CCC1N2C` (single isomer, unassigned; (-)), for which, in assay [1], the inhibition constant Ki is 484 nM. In assay [2], this molecule came in with an IC50 of 113 nM.

`CCC(=O)C1C(c2ccc(C)cc2)CC2CCC1N2C` (stereo in doubt; 12a) gave a Ki in assay [1] of 131 nM. The same molecule had an IC50 in assay [2] of 8.2 nM.

Take `CCC(=O)C1C(c2ccc3ccccc3c2)CC2CCC1N2C` (stereo in doubt; 21a): in assay [1], the affinity, expressed as Ki, was 0.394 nM. Moreover, in assay [2], the IC50 is 0.115 nM.

For `CCC(=O)C1C(c2ccc3ccccc3c2)CC2CCC1N2C` (stereo in doubt; (+)-21a), the Ki in assay [1] came to 0.121 nM. For the same molecule, in assay [2], the IC50 is 0.043 nM.
